# Laboratory results taken from ChEMBL document CHEMBL4014338, “Discovery of Small Molecules as Multi-Toll-like Receptor Agonists with Proinflammatory and Anticancer Activities” (J Med Chem, 2017).
# The source made the active and inactive calls. The rule behind the calls is not given here.
# Columns and labels:
# Type in all cases: cell-based
# [1] = molecular target: Toll-like receptor 3 (Homo sapiens) (UniProt O15455); assay: Agonist activity at human TLR3 expressed in HEK293 cells assessed as induction of NF-kB activation-mediated SEAP production at 25 uM after 24 hrs by HTS assay relative to control
# How it was run: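 hTLR3 HEK293 SEAP reporter cells seeded at 5 × 10^4 cells/well for 24 h, exposed to 25 μM for 24 h. Supernatant SEAP detected with QUANTI-Blue (1 h, 37 °C, OD 620 nm). Activation normalized to untreated cells and expressed as fold change.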
# Toll-like receptor 3 = molecular target: T1, Toll-like receptor 3 (Homo sapiens, UniProt O15455); assay: Agonist activity at human TLR3 expressed in HEK293 cells assessed as induction of NF-kB activation-mediated SEAP production after 24 hrs by HTS assay
# T1 sequence (O15455 whole entry): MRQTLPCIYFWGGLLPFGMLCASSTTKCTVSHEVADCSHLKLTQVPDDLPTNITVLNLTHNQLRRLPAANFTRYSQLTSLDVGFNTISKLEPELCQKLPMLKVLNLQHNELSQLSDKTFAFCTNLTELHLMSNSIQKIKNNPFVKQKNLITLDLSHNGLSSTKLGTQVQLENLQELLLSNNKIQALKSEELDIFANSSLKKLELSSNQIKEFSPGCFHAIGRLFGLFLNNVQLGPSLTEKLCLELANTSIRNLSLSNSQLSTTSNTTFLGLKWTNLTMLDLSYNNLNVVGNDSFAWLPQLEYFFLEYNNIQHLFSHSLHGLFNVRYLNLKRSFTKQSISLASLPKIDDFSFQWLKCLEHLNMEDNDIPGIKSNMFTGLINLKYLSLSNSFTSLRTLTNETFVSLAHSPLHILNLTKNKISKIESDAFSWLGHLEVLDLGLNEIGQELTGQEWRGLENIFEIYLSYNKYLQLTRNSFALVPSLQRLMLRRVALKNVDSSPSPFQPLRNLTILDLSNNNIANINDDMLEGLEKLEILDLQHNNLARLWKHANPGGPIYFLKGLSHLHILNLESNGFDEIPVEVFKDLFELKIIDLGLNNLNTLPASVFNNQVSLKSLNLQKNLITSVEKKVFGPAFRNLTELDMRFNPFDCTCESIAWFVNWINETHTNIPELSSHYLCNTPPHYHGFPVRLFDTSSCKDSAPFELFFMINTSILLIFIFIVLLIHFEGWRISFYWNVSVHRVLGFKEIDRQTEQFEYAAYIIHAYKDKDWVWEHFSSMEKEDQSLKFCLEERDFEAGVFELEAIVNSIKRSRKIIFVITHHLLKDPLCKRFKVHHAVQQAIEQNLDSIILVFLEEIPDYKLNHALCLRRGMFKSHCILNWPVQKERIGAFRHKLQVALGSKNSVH
# How it was run: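 Stable HEK293 lines expressing a single hTLR plus a SEAP reporter, grown in DMEM/10% FBS with selective antibiotics. Seeded at 5 × 10^4 cells/well for 24 h at 37 °C, then treated 24 h. Supernatant mixed with QUANTI-Blue, 1 h at 37 °C, OD 620 nm. Cognate agonists: Pam3CSK4 (TLR2), poly I:C (TLR3), LPS (TLR4), FLA-BS (TLR5), R848 (TLR7). EC50 as mean ± SD.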
# [2] = molecular target: Toll-like receptor 3 (Homo sapiens) (UniProt O15455); assay: Agonist activity at human TLR3 expressed in HEK293 cells assessed as induction of NF-kB activation-mediated SEAP production at 30 uM after 24 hrs by HTS assay
# How it was run: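 HTS in HEK293 cells stably expressing human TLR3 plus an NF-κB-inducible SEAP reporter, seeded at 20,000 cells/well and run in duplicate. Library compounds in DMSO at 30 μM final. Poly I:C 5 μg/mL served as positive control and cells + medium + DMSO as negative control. SEAP in supernatant read by QUANTI-Blue; assay quality judged by Z′ factor.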
# Homo sapiens = organism: Homo sapiens; assay: Activation of NF-kB in HEK293 cells assessed as SEAP production at 30 uM after 24 hrs by HTS assay
# How it was run: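 hTLR3-transfected HEK293 cells carrying an NF-κB-inducible SEAP reporter, seeded at 20,000 cells/well in duplicate; library compounds in DMSO at 30 μM final. Poly I:C 5 μg/mL as positive control; cells + medium + DMSO as negative control. SEAP in supernatant read by QUANTI-Blue; hits ranked on RMS values.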
# HEK293 = assay: Cytotoxicity against HEK293 cells at 25 uM; settings: human, hek293, 25 µM
SMILES,fold change (FC) [1],other results
CC1(C)C=Cc2cc(OCc3ccc(F)c(F)c3)c(OCc3ccc(F)c(F)c3)cc2O1,0.99,
CC1(C)CC(O)c2cc(OCc3ccc([N+](=O)[O-])cc3)c(OCc3ccc([N+](=O)[O-])cc3)cc2O1 (stereo not given),2.5,EC50 (Toll-like receptor 3): 42.5 µM
O=[N+]([O-])c1ccc(COc2cc3c(cc2OCc2ccc([N+](=O)[O-])cc2)OC2(C=C3)CCCCCC2)cc1,1.07,
CC1(C)CC(O)c2cc(OCc3ccc(F)c(F)c3)c(OCc3ccc(F)c(F)c3)cc2O1 (stereo not given),0.95,
O=[N+]([O-])c1ccc(COc2cc3c(cc2OCc2ccc([N+](=O)[O-])cc2)OC2(C=C3)CCCC2)cc1,1.22,
CC1(C)CC(O)c2cc(OCc3ccc(C(F)(F)F)cc3)c(OCc3ccc(C(F)(F)F)cc3)cc2O1 (stereo not given),2.36,
COc1cc2c(cc1OCc1ccc([N+](=O)[O-])cc1)C=CC(C)(C)O2,1.19,
CC1(C)C=Cc2cc(OCc3ccccc3[N+](=O)[O-])c(OCc3ccccc3[N+](=O)[O-])cc2O1,1.08,
CC1(C)C=Cc2cc(OCc3ccc([N+](=O)[O-])c(F)c3)c(OCc3ccc([N+](=O)[O-])c(F)c3)cc2O1,1.24,
CC1(C)C=Cc2cc(OC(=O)c3ccc([N+](=O)[O-])cc3)c(OC(=O)c3ccc([N+](=O)[O-])cc3)cc2O1,1.65,
CC1(C)CC(O)c2cc(OCc3ccc([N+](=O)[O-])c(F)c3)c(OCc3ccc([N+](=O)[O-])c(F)c3)cc2O1 (stereo not given),2.34,
CC1(C)CC(=O)c2cc(OCc3ccc([N+](=O)[O-])c(F)c3)c(OCc3ccc([N+](=O)[O-])c(F)c3)cc2O1,1.22,
COc1ccc(COc2cc3c(cc2OCc2ccc(OC)c(F)c2)OC(C)(C)C=C3)cc1F,1.06,
COc1ccc(COc2cc3c(cc2OCc2ccc(OC)c(F)c2)C(=O)CC(C)(C)O3)cc1F,1.08,
CC1(C)C=Cc2cc(OCc3ccc([N+](=O)[O-])cc3)c(OCc3ccc([N+](=O)[O-])cc3)cc2O1,5.34,EC50 (Toll-like receptor 3): 22.3 µM; Activity [2]: Active; Activity (Homo sapiens): inactive; Activity (HEK293): Non-Toxic
O=[N+]([O-])c1ccc(COc2cc3c(cc2OCc2ccc([N+](=O)[O-])cc2)OC2(C=C3)CCCCC2)cc1,1,
CC1(C)CC(=O)c2cc(OCc3ccc(C(F)(F)F)cc3)c(OCc3ccc(C(F)(F)F)cc3)cc2O1,1.19,
CC1(C)C=Cc2cc(O)c(OCc3ccc([N+](=O)[O-])cc3)cc2O1,1.17,
CCC1(CC)C=Cc2cc(OCc3ccc([N+](=O)[O-])cc3)c(OCc3ccc([N+](=O)[O-])cc3)cc2O1,1.16,
CC1(C)C=Cc2cc(OCc3ccccc3)c(OCc3ccccc3)cc2O1,1.09,
CC1(C)C=Cc2cc(OCc3cccc([N+](=O)[O-])c3)c(OCc3cccc([N+](=O)[O-])c3)cc2O1,1.1,
CC1(C)CC(=O)c2cc(OCc3ccc([N+](=O)[O-])cc3)c(OCc3ccc([N+](=O)[O-])cc3)cc2O1,1.76,
COc1ccc(COc2cc3c(cc2OCc2ccc(OC)c(F)c2)C(O)CC(C)(C)O3)cc1F (stereo not given),1.34,
CC1(C)C=Cc2cc(OCc3ccc(C(F)(F)F)cc3)c(OCc3ccc(C(F)(F)F)cc3)cc2O1,0.99,
CC1(C)CC(=O)c2cc(OCc3ccc(F)c(F)c3)c(OCc3ccc(F)c(F)c3)cc2O1,1.22,
